2 compounds from ChEMBL document CHEMBL5252546, “Salutaxel, a Conjugate of Docetaxel and a Muramyl Dipeptide (MDP) Analogue, Acts as Multifunctional Prodrug That Inhibits Tumor Growth and Metastasis” (J Med Chem, 2018) can be followed below.

Calls of active or inactive are those of the source. No cut-off for these calls is given here.

Data set [1] concerns 4T1. The data set is described as follows: Antitumor activity against mouse 4T1 cells implanted in BALB/c mouse assessed as decrease in spleen MMP2 expression level at 5.7 mg/kg,iv administrated once per week for 4 weeks in presence of MDA-205 by western blot assay. In kind it is functional, organism-based. Put shortly:
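4T1 cells injected into mammary fat pads of BALB/c mice. Saline vehicle or test article given iv once weekly for 4 weeks. Spleen, lung and tumor lysates immunoblotted for MMP2/MMP9 with β-actin as loading control. Bands averaged over five mice per group, representative of two independent experiments.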
Background: A western blot detects proteins with antibodies after separation by electrophoresis.

In data set [2] the test system is 4T1. Kind of data set: Antitumor activity against mouse 4T1 cells implanted in BALB/c mouse assessed as decrease in tumor MMP9 expression level at 5.7 mg/kg,iv administrated once per week for 4 weeks in presence of compound 5b by western blot assay. In kind it is functional, organism-based. Put shortly:
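Tumour-bearing BALB/c mice (4T1 cells into mammary fat pad) given iv saline vehicle or test agents once weekly for 4 weeks. Tumours excised and probed by western blot for MMP9, MMP2 and NOD1, β-actin as loading control. Bands averaged over five mice per group; representative of two independent experiments.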

The test system of data set [3] is 4T1. The data set is described as follows: Antitumor activity against mouse 4T1 cells xenografted with BALB/c mouse assessed as reduction lung metastatic nodules at 5.7 mg/kg,iv administrated once per week for 4 weeks. In kind it is functional, organism-based. The essentials: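 4T1 cells injected into mammary fat pads of BALB/c mice. Dosing iv once per week for 4 weeks, saline vehicle; single-agent arms were given alone or with the peptide component (5b or 6). Endpoints were body weight, tumour volume, tumour weight, lung metastatic nodule count and lung metastasis score. Mean ± SEM, n = 10; ANOVA and Student's t test.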

Data set [4] is described as follows: Plasma protein binding in dog plasma incubated for 4 hrs. In kind it is ADME, cell-free, Canis lupus familiaris. As to conditions: read-out: PPB (converted).
Data set [5] deals with 4T1. Kind of data set: Antitumor activity against mouse 4T1 cells implanted in BALB/c mouse assessed as decrease in serum MMP9 level at 10 mg/kg,iv administrated once per week for 4 weeks by ELISA. In kind it is functional, organism-based. The essentials:
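4T1 fat-pad model in BALB/c mice, iv 5–20 mg/kg once weekly for 4 weeks, with vehicle and naive groups; serum MMP9, TIMP-1, IL-6 and S100A9 measured by mouse ELISA kits.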
For orientation: ELISA stands for enzyme-linked immunosorbent assay.

Another data set deals with Cytochrome P450 3A4 (Homo sapiens, UniProt P08684). Kind of data set: Inhibition of CYP3A4 in human liver microsomes using probe substrate at 0.1 to 100 uM in presence of NADPH. In kind it is ADME, Microsome. As to conditions: dose 0.1-100 µM. (In general: Liver microsomes are vesicles of endoplasmic reticulum, rich in cytochrome P450 enzymes.)
Chain of Cytochrome P450 3A4 (P08684 whole entry): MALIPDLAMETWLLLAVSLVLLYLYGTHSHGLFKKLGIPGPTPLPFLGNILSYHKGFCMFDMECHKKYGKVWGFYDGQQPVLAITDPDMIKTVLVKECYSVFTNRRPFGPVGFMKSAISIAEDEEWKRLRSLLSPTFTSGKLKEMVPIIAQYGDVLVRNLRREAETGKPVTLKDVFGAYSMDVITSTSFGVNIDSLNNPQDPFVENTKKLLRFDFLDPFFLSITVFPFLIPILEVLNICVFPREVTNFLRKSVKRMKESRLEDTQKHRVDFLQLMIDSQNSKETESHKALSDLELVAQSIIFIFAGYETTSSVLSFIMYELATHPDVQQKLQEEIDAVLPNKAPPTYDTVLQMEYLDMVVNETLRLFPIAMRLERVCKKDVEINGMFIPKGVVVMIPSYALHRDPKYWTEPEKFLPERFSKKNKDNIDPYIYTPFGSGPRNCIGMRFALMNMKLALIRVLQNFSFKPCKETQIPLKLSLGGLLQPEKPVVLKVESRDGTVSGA
Data set [6] can be described thus: Tmax in rat at 8 mg/kg,iv measured upto 24 hrs. In kind it is ADME, organism-based. As to conditions: in vivo.
The test system of another data set is KM12. Kind of data set: Antiproliferative activity against human KM12 cells assessed inhibition of cell growth incubated for 72 hrs by SRB assay. In kind it is functional, cell-based. As to conditions: KM12, 72 h.
Data set [7] in a line: AUC (0-infinity) in rat at 8 mg/kg,iv measured upto 24 hrs. The arrangement: time < 24 hrs, dose 8 mg/kg, route iv. As to conditions: in vivo. In kind it is ADME, organism-based. Put shortly: (§1)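 Single iv dose: rats 2, 4 or 8 mg/kg by intravenous injection; Beagle dogs 1, 2 or 4 mg/kg by intravenous infusion. Plasma concentration–time data were analysed by sex and pooled. Reported parameters: Cmax, Tmax, AUC0−t, AUC0−∞, MRT0−∞, t1/2, CL, Vss, given as mean ± SD.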

A short description of data set [8]: Drug metabolism in rat urine assessed as metabolite MDA-205 formation at 4 mg/kg,iv measured after 24 hrs. In kind it is ADME, organism-based. As to conditions: in vivo.
Data set [9] in a line: Drug metabolism in rat urine assessed as metabolite docetaxel formation at 4 mg/kg,iv measured after 24 hrs. In kind it is ADME, organism-based. As to conditions: in vivo.
Data set [10] can be described thus: Cmax in female rat at 4 mg/kg,iv measured upto 24 hrs. As to conditions: in vivo. In kind it is ADME, organism-based. The arrangement: time < 24 hrs, dose 4 mg/kg, route iv. The essentials:
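Rats were given a single iv injection at 2, 4 or 8 mg/kg. Plasma parent drug and released docetaxel were followed over time. Cmax, Tmax, AUC, MRT, t1/2, CL and Vss were reported for males, females and all animals combined.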

The nature of data set [11]: AUC (0-t) in female Beagle dog at 4 mg/kg,iv measured upto 24 hrs. In kind it is ADME, organism-based, Canis lupus familiaris. The arrangement: dose 4 mg/kg, time < 24 hrs, route iv. As to conditions: in vivo. Put shortly:
as §1

Data set [12] can be described thus: MRT (0 to infinity) in male rat at 2 mg/kg,iv measured upto 24 hrs. In kind it is ADME, organism-based. As to conditions: in vivo.
A short description of data set [13]: Cmax in female Beagle dog at 1 mg/kg,iv measured upto 24 hrs. As to conditions: in vivo. Further details: dose 1 mg/kg, time < 24 hrs, route iv. In kind it is ADME, organism-based, Canis lupus familiaris. The essentials:
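Beagle dogs were given a single iv infusion at 1, 2 or 4 mg/kg. Plasma parent drug and released docetaxel were followed over time. Cmax, Tmax, AUC, MRT, t1/2, CL and Vss were reported by sex and for all dogs combined.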

Data set [14] can be described thus: Toxicity in male Sprague-Dawley rat assessed as maximal non-toxic dose at iv administration. In kind it is organism-based. As to conditions: in vivo, read-out: MNTD.
Data set [15] is described as follows: Toxicity in Beagle dog assessed as maximal non-toxic dose at iv administration. In kind it is organism-based, Canis lupus familiaris. As to conditions: in vivo, read-out: MNTD.
Data set [16] can be described thus: Toxicity in Beagle dog assessed as effect on gastrointestinal tract at 3 to 18 mg/kg,iv measured upto 24 hrs. As to conditions: in vivo, dose 3-18 mg/kg. In kind it is organism-based, Canis lupus familiaris.
Data set [17] can be described thus: Toxicity in BALB/c mouse xenografted with human HCT-116 cells assessed as side effects at 10 mg/kg,iv administrated once per week for 3 weeks. In kind it is organism-based. As to conditions: in vivo, 504 h.
Data set [18] is described as follows: Toxicity in HaM/ICR mouse assessed as effect on motor autonomic activity at 5 to 20 mg/kg,iv. In kind it is organism-based. As to conditions: in vivo, dose 5-20 mg/kg.
The test system of data set [19] is 4T1. Kind of data set: Antitumor activity against mouse 4T1 cells implanted in BALB/c mouse assessed as decrease in PROK2 mRNA expression in lung at 20 mg/kg,iv administrated qd for 2 days by qRT-PCR analysis. In kind it is functional, organism-based. As to conditions: time 2.0 day. The essentials: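 Day 19 after 4T1 implantation, mice randomised into five groups; iv vehicle or 20 mg/kg plus ip C12-iE-DAP (50 μg/mouse) and MDP (100 μg/mouse) once daily for 2 days; killed after 48 h; lung mRNA for MMP8, MMP9, PROK2, S100A8, S100A9 and IL-1β by qPCR; mean ± SEM.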

Data set [20] in a line: Drug metabolism in monkey hepatocytes assessed as docetaxel metabolite formation at 20 uM incubated for 180 mins. In kind it is ADME, cell-based, Macaca mulatta, Hepatocyte. As to conditions: rhesus monkey, 3 h.
Data set [21] can be described thus: Drug metabolism in dog hepatocytes assessed as docetaxel metabolite formation at 20 uM incubated for 180 mins. In kind it is ADME, cell-based, Canis lupus familiaris, Hepatocyte. As to conditions: 3 h.
A short description of data set [22]: Drug metabolism in dog hepatocytes assessed as MDA-205 metabolite formation at 20 uM incubated for 180 mins. In kind it is ADME, cell-based, Canis lupus familiaris, Hepatocyte. As to conditions: 3 h.
Data set [23] can be described thus: Half life in female rat at 8 mg/kg,iv measured upto 24 hrs. In kind it is ADME, organism-based. As to conditions: in vivo.
Data set [24] is described as follows: AUC (0-infinity) in female Beagle dog at 1 mg/kg,iv measured upto 24 hrs. The arrangement: dose 1 mg/kg, time < 24 hrs, route iv. In kind it is ADME, organism-based, Canis lupus familiaris. As to conditions: in vivo. The essentials:
as §1

A short description of data set [25]: Half life in male rat at 4 mg/kg,iv measured upto 24 hrs. In kind it is ADME, organism-based. As to conditions: in vivo.
Data set [26] can be described thus: MRT (0 to infinity) in Beagle dog at 2 mg/kg,iv measured upto 24 hrs. As to conditions: in vivo. In kind it is ADME, organism-based, Canis lupus familiaris.
The subject of data set [27] is 4T1. The data set is described as follows: Antitumor activity against mouse 4T1 cells implanted in BALB/c mouse assessed as decrease in spleen MMP9 expression level at 5 to 20 mg/kg,iv administrated once per week for 4 weeks by western blot assay. In kind it is functional, organism-based. As to conditions: dose 5-20 mg/kg. Put shortly: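 4T1 fat-pad model in BALB/c mice, iv once weekly for 4 weeks; MMP9, MMP2 and NOD1 in spleen, lung and tumour by western blot, β-actin loading control; bands averaged over five mice per group, representative of two independent experiments.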

A short description of data set [28]: AUC (0-infinity) in male Beagle dog at 1 mg/kg,iv measured upto 24 hrs. In kind it is ADME, organism-based, Canis lupus familiaris. As to conditions: in vivo. Further details: dose 1 mg/kg, time < 24 hrs, route iv. Put shortly: as §1
A short description of data set [29]: Stability in monkey hepatocyte assessed as compound remaining at 3 uM incubated upto 120 mins. In kind it is ADME, cell-based, Macaca mulatta. As to conditions: rhesus monkey, hepatocytes, 2 h.
Data set [30] can be described thus: Tmax in female rat at 8 mg/kg,iv measured upto 24 hrs. As to conditions: in vivo. In kind it is ADME, organism-based.

Turning to `CC(=O)O[C@@]12CO[C@@H]1C[C@H](O)[C@@]1(C)C(=O)[C@H](O)C3=C(C)[C@@H](OC(=O)[C@H](O)[C@@H](NC(=O)OC(C)(C)C)c4ccccc4)C[C@@](O)([C@@H](OC(=O)c4ccccc4)[C@H]21)C3(C)C` [DOCETAXEL ANHYDROUS], the result in the data set with 4T1 [1], in the data set with 4T1 [2] and in the data set on 4T1 [3] was inactive.

On to `CC(=O)O[C@@]12CO[C@@H]1C[C@H](O)[C@@]1(C)C(=O)[C@H](O)C3=C(C)[C@@H](OC(=O)[C@H](OC(=O)CCC(=O)NCCCC[C@H](NC(=O)CC[C@@H](NC(=O)[C@H](C)NC(=O)/C=C/c4ccc(F)cc4Cl)C(N)=O)C(=O)O)[C@@H](NC(=O)OC(C)(C)C)c4ccccc4)C[C@@](O)([C@@H](OC(=O)c4ccccc4)[C@H]21)C3(C)C`, for which the fraction unbound at 4 h in [4] was 0.003. Also, the outcome in the data set on 4T1 [5], in the data set with 4T1 [19] and with 4T1 [27] was Active. Besides, the “inhibition (INH)” value on Cytochrome P450 3A4 is recorded as “Not Active”. Further, the Tmax in data set [6] and in data set [30] was 4.98 min each time. It took 16.3 nM to reach half-maximal inhibition in the data set with KM12 (IC50). Moreover, the AUC(0-inf) – broadly, the area under the concentration-time curve extrapolated to infinity – in data set [7] stood at 46100 ng·h/mL; in [24], 1640 ng·h/mL; in [28], 1630 ng·h/mL. The Drug metabolism result in data set [8], in [9], in [20], in data set [21] and in data set [22] was “Metabolite_Detected” throughout. The Cmax – broadly, the peak of the concentration-time curve – in [10] is 30500 ng/mL; in data set [13], 4020 ng/mL. The AUC(0-t) (in general, exposure summed from dosing to a finite time, without extrapolation to infinity) at 24 h in [11] came out at 20300 ng·h/mL. For the same compound, the MRT inf (as a rule, a mean duration of stay, worked out from the concentration-time curve) in data set [12] came to 13.9 min; in data set [26] it was 14.2 min. The figures for the NOAEL in [14] and in data set [15] were 4 mg/kg and 6 mg/kg, respectively. Further, the Activity result is “Toxic” in data set [16], “Non-Toxic” in data set [17] and “Non-Toxic” in data set [18]. The half-life (in general, how long it takes for the measured level to halve) in [23] is 15.2 min; in [25], 10.7 min. Further, the Stability entry in data set [29] is given as “Stable”.
